Fewer inactive variants are shown than the library holds.
B1: tRNA (parent)
chain: GUUCCGUUGGCGUAAUGGUAACGCGUCUCCCUCCUAAGGAGAAGACUGCGGGUUCGAGUCCCGUACGGAACG

Variants of: B1
Experiment: yeast fitness relative to wild type (ratio to wild type); higher = fitter; tRNA-Arg(CCU), competitive growth, 37 C, YPD
Summary of the method: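 Variants of the tRNA-Arg(CCU) gene were chemically synthesised with a 3% per-site mutation rate across 69 sites and placed at the native genomic locus in Saccharomyces cerevisiae. Six parallel replicates of the pooled strains were competed in YPD at 37°C for 24 hours, and gene amplicons from the start and end populations were read by 100-nucleotide paired-end sequencing. Darwinian fitness relative to wild type was derived from changes in genotype frequencies. Genotypes required ≥ 100 starting reads, and estimates < 0.5 were set to 0.5.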

Going from A20U C27G C29U C62G to U13A G41A A45C, the yeast fitness rises from ≤ 0.5 to 0.552.

First: G6C U8C G48A
Second: C5A G12A C33G A57U
The yeast fitness of the first is higher: 0.664 for the first, ≤ 0.5 for the second.

First: C33A A37U A57G
Second: C24A C31U A42C U47C
The yeast fitness of the first is higher: 0.545 for the first, ≤ 0.5 for the second.

Compared with A15C A43U, G10C C29G A42U G58A G63A G67A is lower in yeast fitness: 0.653 for the first, ≤ 0.5 for the second.

Compared with G58C G67U, C4G G18C A70C is lower in yeast fitness: 0.832 for the first, 0.508 for the second.

First: U3G C55U C66U
Second: A14C C34G
The yeast fitness of the first is lower: ≤ 0.5 for the first, 0.577 for the second.

Going from C31A C33G A36U U54C to C5A A21U A65G, the yeast fitness rises from ≤ 0.5 to 0.636.

Going from G9C A42C to C29A A36U C61U G67A G68U, the yeast fitness falls from 0.684 to ≤ 0.5.

Compared with G17C C30A C34G A37C U53C G63C, C5U A20G A37G is higher in yeast fitness: ≤ 0.5 for the first, 0.524 for the second.

Going from A37G C46U to C27A G39C C55G, the yeast fitness falls from 0.722 to ≤ 0.5.

Going from G12C U64C to G6A C33A, the yeast fitness falls from 0.916 to 0.686.

First: C4U G9A A15U A20C C27A A65U
Second: G6A G12A U54C C60G
The yeast fitness of the first is higher: 0.768 for the first, ≤ 0.5 for the second.

Compared with C55G, U2C U13C G44C G58A is lower in yeast fitness: 0.695 for the first, 0.59 for the second.

G9C C34A A57U and U16A G63A G67C cannot be ordered by yeast fitness: ≤ 0.5 for the first, ≤ 0.5 for the second.

Going from C55G C66A to C30U C55G A69C, the yeast fitness falls from 0.546 to ≤ 0.5.

Going from U2C A14C C46A to C34A G44C, the yeast fitness rises from ≤ 0.5 to 0.574.

C11A G38A A40U G50C C60G A70G and G6A C11A C27G U35A A43U U54C A65G cannot be ordered by yeast fitness: ≤ 0.5 for the first, ≤ 0.5 for the second.

Compared with C31G G38C, G9A A21G C29G C34G A57U C62G is lower in yeast fitness: 0.826 for the first, ≤ 0.5 for the second.

Compared with A37G C66U, A15U C27A A43C is lower in yeast fitness: 0.828 for the first, 0.592 for the second.

C11A C31G C34G C46G U59A G63A and G6A A21C U47A A70G cannot be ordered by yeast fitness: ≤ 0.5 for the first, ≤ 0.5 for the second.

C22U C24G U28A A45C G51A A57C C61U and C5G A14U G18A A21U C31U C60U C61U C66G cannot be ordered by yeast fitness: ≤ 0.5 for the first, ≤ 0.5 for the second.

First: A36C G41C
Second: C5A A14U A21C A43C
The yeast fitness of the first is lower: 0.579 for the first, 0.595 for the second.

U26A A43U G68A and U28A A45C A65C cannot be ordered by yeast fitness: ≤ 0.5 for the first, ≤ 0.5 for the second.

Going from G17A A69U to C5U A42U A69U, the yeast fitness falls from 0.809 to 0.728.

Compared with U3G G10A A21C U28A G68C, A36G A40U is higher in yeast fitness: ≤ 0.5 for the first, 0.938 for the second.

First: C62A A70U
Second: U8G C22U A43G
The yeast fitness of the first is higher: 0.858 for the first, ≤ 0.5 for the second.

Compared with C5A C30U G68A, C11G C33U U59C is higher in yeast fitness: ≤ 0.5 for the first, 0.66 for the second.

Going from G9A C24U C30G C34A C49G to C4G U64G, the yeast fitness rises from ≤ 0.5 to 0.671.

C5A C11G A45C C66G G68C and C11U U16A C24G A42C cannot be ordered by yeast fitness: ≤ 0.5 for the first, ≤ 0.5 for the second.

G12A C30U U54C and U3A A20G A43U C55G C61U cannot be ordered by yeast fitness: ≤ 0.5 for the first, ≤ 0.5 for the second.

C31G G38A U54A and C29A C60A C66G cannot be ordered by yeast fitness: ≤ 0.5 for the first, ≤ 0.5 for the second.

U7C U8G C27A A69U and A20U C60G G67A cannot be ordered by yeast fitness: ≤ 0.5 for the first, ≤ 0.5 for the second.

Compared with C24U A36G, U32C C34G A42U is lower in yeast fitness: 0.88 for the first, ≤ 0.5 for the second.

First: C4U C31G A37G
Second: U2C U3A U19G G44C
The yeast fitness of the first is lower: 0.526 for the first, 0.591 for the second.

Going from A15C C22G G58C C62U to C11U C61U A70G, the yeast fitness rises from ≤ 0.5 to 0.77.

Compared with A36U G41A C49G, G17A U64C C66U is higher in yeast fitness: 0.601 for the first, 0.69 for the second.

Compared with G6A U16C C34G G51A, G9A C11A A69C is higher in yeast fitness: ≤ 0.5 for the first, 0.567 for the second.

First: U19C A43U C49U
Second: U19C A21C G51A G58A
The yeast fitness of the first is higher: 0.698 for the first, ≤ 0.5 for the second.

Compared with C29A A43G, G6A C27U A42U C62U is lower in yeast fitness: 0.645 for the first, ≤ 0.5 for the second.

Going from U16G G23C G48A C61A C66U to U8A C27U A42G, the yeast fitness falls from 0.54 to ≤ 0.5.

Going from A20C G38A G51C U64G to U3C G67U, the yeast fitness rises from ≤ 0.5 to 0.839.

First: G18A U53A C62G
Second: A42U C46G
The yeast fitness of the first is lower: ≤ 0.5 for the first, 1.12 for the second.

First: C24A C34U A40C G68C
Second: U2C C5G C46U A70G
The yeast fitness of the first is lower: ≤ 0.5 for the first, 0.994 for the second.

Going from A20G C49U C66U to U2A U26C, the yeast fitness rises from 0.684 to 0.934.

U2A C24G A43U C46U A57G and A21U C30U U32A G63C cannot be ordered by yeast fitness: ≤ 0.5 for the first, ≤ 0.5 for the second.

Compared with C46G A70U, A36G U54A C62U is lower in yeast fitness: 0.976 for the first, ≤ 0.5 for the second.

Going from C22G C29G C46U A70U to U7A C46G G51A A65C, the yeast fitness falls from 0.592 to ≤ 0.5.

Going from G41A C60G A65G to G9C U32C A36G, the yeast fitness falls from 0.62 to ≤ 0.5.

First: C34U C49A G52A
Second: A36C G48A C66G
The yeast fitness of the first is higher: 0.59 for the first, ≤ 0.5 for the second.

C5G A14U A37U A45C and C4A A37G A45C C66G cannot be ordered by yeast fitness: ≤ 0.5 for the first, ≤ 0.5 for the second.

First: C24G G50C G68C
Second: G18A A37G G52C C61A
The yeast fitness of the first is higher: 0.629 for the first, ≤ 0.5 for the second.

U8G U32C C33G A43U G48C C55A and C11G G12A A45C C46G G52A cannot be ordered by yeast fitness: ≤ 0.5 for the first, ≤ 0.5 for the second.

Compared with G12C A21G G58C, A15C C24G A45G G56A A69C is lower in yeast fitness: 0.892 for the first, ≤ 0.5 for the second.

Going from U3C C22G C61U A65U to G17C U28G C30U C61A A69U, the yeast fitness falls from 0.596 to ≤ 0.5.

Compared with C5U G68A, C27G C31G is lower in yeast fitness: 0.969 for the first, 0.74 for the second.

Compared with U16G A21U C46G, U19A C22U G56A is higher in yeast fitness: ≤ 0.5 for the first, 0.547 for the second.

Going from U2A C30U to G48C U64A, the yeast fitness rises from 0.812 to 0.946.

Going from C11A G18C C27G to A37G A40G A43G G52C U59G, the yeast fitness falls from 0.64 to ≤ 0.5.

G39A C60G A70G and U3A C5G G10A C31U C33G G48C cannot be ordered by yeast fitness: ≤ 0.5 for the first, ≤ 0.5 for the second.

C11A U59G G63C and C4U C46G G51A G52A cannot be ordered by yeast fitness: ≤ 0.5 for the first, ≤ 0.5 for the second.

Compared with C31G C49U, C22G G23C C27A U28C U32C is lower in yeast fitness: 0.92 for the first, ≤ 0.5 for the second.

First: C27G G39C
Second: C22G C30U A37G A43U G67A
The yeast fitness of the first is lower: 0.585 for the first, 0.603 for the second.

First: C33G U47A U64G
Second: C29A C33A G51C C61U
The yeast fitness of the first is higher: 0.77 for the first, ≤ 0.5 for the second.

C4G U16C G44A G48A G50C A57U and C46G C55U A57C C61G cannot be ordered by yeast fitness: ≤ 0.5 for the first, ≤ 0.5 for the second.

Compared with C27U A43U C55U A69C, G12C G39A A70G is higher in yeast fitness: ≤ 0.5 for the first, 0.537 for the second.

A14U A37U C66U and C11G A15G A21G A37G A57U C60U C62G cannot be ordered by yeast fitness: ≤ 0.5 for the first, ≤ 0.5 for the second.

U16C A36C A37U and U2A A21G G41A A43G cannot be ordered by yeast fitness: ≤ 0.5 for the first, ≤ 0.5 for the second.

Compared with A15C C46A G56C A70G, C24A C29G A45G C62A A69C is higher in yeast fitness: ≤ 0.5 for the first, 0.52 for the second.

Going from C31U C60A A69U to G25U A36U, the yeast fitness rises from 0.506 to 0.531.

First: C22U U32C C46U U54G A70U
Second: C5G C24G C30G C31U U35A A36U G44A
The yeast fitness of the first is lower: 0.655 for the first, 0.832 for the second.

C5U C31U G50A U54C C55G and C4G C11G A20G A36U G63A A65U C66U cannot be ordered by yeast fitness: ≤ 0.5 for the first, ≤ 0.5 for the second.

First: G9C C46U A57C
Second: U26A U47G
The yeast fitness of the first is higher: 0.662 for the first, 0.661 for the second.

Going from U26A U53A to A14G A40U G44A A65U, the yeast fitness falls from 0.557 to ≤ 0.5.

A21U A45U G52A and C4U U13C C29G G38C cannot be ordered by yeast fitness: ≤ 0.5 for the first, ≤ 0.5 for the second.

U7G C31U G39A C55U G68C and C4G U16C C31U A36G cannot be ordered by yeast fitness: ≤ 0.5 for the first, ≤ 0.5 for the second.

C22U U47G U59A and U19C A36C G58C cannot be ordered by yeast fitness: ≤ 0.5 for the first, ≤ 0.5 for the second.

Compared with U13A A45G G50C C60A A69C, C11G C34U C62G is lower in yeast fitness: 0.821 for the first, 0.542 for the second.

Going from U26A G41C C66A A70C to C5A U13C C29U, the yeast fitness falls from 0.663 to ≤ 0.5.

First: C5G C33G G67A
Second: C27U C46U G67U
The yeast fitness of the first is lower: ≤ 0.5 for the first, 0.626 for the second.

Going from C5A U35C A57C to U2A A45C A70C, the yeast fitness rises from ≤ 0.5 to 0.758.

First: A15G U19C A21G
Second: C4U G56A G67A
The yeast fitness of the first is higher: 0.656 for the first, 0.649 for the second.

Compared with U8A C66G, U13C G51C U54C is lower in yeast fitness: 0.582 for the first, ≤ 0.5 for the second.

G17A G51A G56C G58C and C49U G51C G68A cannot be ordered by yeast fitness: ≤ 0.5 for the first, ≤ 0.5 for the second.

G39A U54A showed a yeast fitness of 0.61.
